From PubChem BioAssay AID588760 (Johns Hopkins Ion Channel Center, 2011)
Activity calls are given as the source filed them.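 Rule for the calls: active = fitted dose response curve and peak inhibition of the Kir2.1 potassium channel above 30% at some dose; inactive = no dose response or no inhibition at any dose.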

Target: Inward rectifier potassium channel 2 (Mus musculus) (UniProt P35561)
Experiment: off-target blockade of inward rectifier Kir2.1 – cell-based, FluxOR thallium flux, CRC round 3, selectivity assay for KCNK9 inhibitor project, SAR follow-up (AID 588760)
Conditions: Kir2.1-expressing cells, 20 min; series mostly up to 30 µM
Outline: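 Material: FluxOR-loaded Kir2.1 HEK293 cells | Times: 90 min dye load, 20 min compound, RT | Technique: Kinetic fluorescence of thallium-sensitive dye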

Chain of Inward rectifier potassium channel 2 (Mus musculus) (P35561 whole entry, looked up): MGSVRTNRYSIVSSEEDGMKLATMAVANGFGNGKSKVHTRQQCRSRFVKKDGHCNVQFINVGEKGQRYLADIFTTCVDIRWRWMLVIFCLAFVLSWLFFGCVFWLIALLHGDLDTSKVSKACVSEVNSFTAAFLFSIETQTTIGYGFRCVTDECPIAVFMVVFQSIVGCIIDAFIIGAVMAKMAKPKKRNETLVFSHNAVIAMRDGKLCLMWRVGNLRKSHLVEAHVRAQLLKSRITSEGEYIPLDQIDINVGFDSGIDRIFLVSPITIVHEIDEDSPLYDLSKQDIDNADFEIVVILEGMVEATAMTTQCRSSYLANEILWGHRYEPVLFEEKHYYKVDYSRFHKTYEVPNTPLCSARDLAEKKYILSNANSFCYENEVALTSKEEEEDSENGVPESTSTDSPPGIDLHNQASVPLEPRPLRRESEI

SMILES	outcome
CC(C1CC2CCC1C2)n1c(SC(F)F)nnc1-c1ccco1 (stereo unspecified)	inactive
CC(C1CCCCC1)n1c(-c2ccco2)n[nH]c1=S (stereo unspecified)	inactive
COc1cccc(-c2nnc(S(C)(=O)=O)n2C(C)C2CC3CCC2C3)c1 (stereo unspecified)	inactive
CC(C1CC2CCC1C2)n1c(-c2cccnc2)n[nH]c1=S (stereo unspecified)	inactive
CC(CCC1CCCC1)n1c(-c2ccco2)n[nH]c1=S (stereo unspecified)	inactive
CC(C1CC2CCC1C2)n1c(SCc2ccccc2)nnc1-c1ccco1 (stereo unspecified)	inactive
CC(C)Oc1ccccc1C(=O)Nc1cccc(NC(=O)c2ccccc2OC(F)(F)F)c1	inactive
C[C@@H](C1CCCCC1)n1c(-c2ccco2)n[nH]c1=S	inactive
CC(C1CC2CCC1C2)n1c(-c2cccn2C)n[nH]c1=S (stereo unspecified)	inactive
CC(C1CC2CCC1C2)N(C)C(=O)c1ccco1 (stereo unspecified)	inactive
COc1ccccc1C(=O)Nc1cc(NC(=O)c2ccccc2C(C)C)ccc1F	inactive
CC(c1cccc2ccccc12)n1c(-c2ccco2)n[nH]c1=S (stereo unspecified)	inactive
CSc1nnc(-c2ccco2)n1C(C)C1CC2CCC1C2 (stereo unspecified)	inactive
CC(C1CC2CCC1C2)n1c(-c2cccs2)n[nH]c1=S (stereo unspecified)	inactive
CC(C1CC2CCC1C2)n1c(SCC(=O)c2ccc(Cl)c(Cl)c2)nnc1-c1ccco1 (stereo unspecified)	inactive
CC(C1CC2CCC1C2)n1c(SCC(=O)c2ccccc2)nnc1-c1ccco1 (stereo unspecified)	inactive
S=c1[nH]nc(-c2ccco2)n1C1CC2CCC1C2 (stereo unspecified)	inactive
C[C@H](C1CCCCC1)n1c(-c2ccco2)n[nH]c1=S	inactive
CC(C1CC2CCC1C2)n1c(SCC(=O)c2ccc3c(c2)OCO3)nnc1-c1ccco1 (stereo unspecified)	inactive
COc1ccc(CCSc2nnc(-c3ccco3)n2C(C)C2CC3CCC2C3)cc1OC (stereo unspecified)	inactive
CC(C1CC2CCC1C2)n1c(SCC#N)nnc1-c1cccs1 (stereo unspecified)	inactive
